Experimental data published in ChEMBL document CHEMBL4000155, “Synthesis and Antileukemic Activities of Piperlongumine and HDAC Inhibitor Hybrids against Acute Myeloid Leukemia Cells” (J Med Chem, 2016).
Active and inactive are the calls of the source. The calls are words filed in the database; no cut-off is given here.

Tests used:
[1] = test system: U-937; test: Induction of apoptosis in p53 null human U937 cells at 0.25 to 2 uM after 24 hrs by annexin V-FITC/PI staining based flow cytometry; format: functional, cell-based
Procedure, shortened: (§1)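 Cells treated 24 h, single agents or SAHA+PL at 1:1 (each drug at the stated concentration). Annexin V-FITC/PI kit staining, then flow cytometry, reported as % Annexin V+ cells. Three independent experiments in triplicate, with data from one representative experiment. DMSO <0.1% vehicle control.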

[2] = organism: Homo sapiens; conditions: at 1 µM
[3] = test system: U-937; test: Induction of apoptosis in p53 null human U937 cells at 1 uM after 24 hrs by annexin V-FITC/PI staining based flow cytometry; format: functional; procedure, shortened: as §1
[4] = test system: U-937; test: Induction of DNA damage in p53 null human U937 cells at 2 uM after 20 hrs by SYBR gold staining based alkaline comet assay; format: functional, cell-based
Procedure, shortened: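 U937 cells treated 20 h with SAHA and PL alone or combined (16 h for hybrids). Alkaline single-cell gel electrophoresis, SYBR Gold staining, microscopy. Median % DNA in tail from 4 replicate gels ± s.e.m.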

[5] = test system: MCF-10A; test: Cytotoxicity against human MCF10A cells assessed as decrease in cell viability at 0.5 to 5 uM after 24 hrs by MTT assay; format: cell-based
Procedure, shortened: (§2)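 MCF-10A (DMEM/F12, 5% horse serum, hydrocortisone, cholera toxin, insulin, EGF) and U937 (RPMI 1640, 10% FBS) were exposed to 0.5–5 μM, alone or PL+SAHA 1:1, for 24 h. MTT 0.05 mg/mL, 3 h at 37 °C, DMSO solubilization, A570. Viability given as mean ± SD of four to six independent experiments. DMSO <0.1% vehicle control.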

[6] = test system: U-937; test: Induction of cell death in p53 null human U937 cells at 1 to 4 uM after 24 hrs by annexin V-FITC/PI staining based flow cytometry; format: functional
Procedure, shortened: (§3)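 Human U937 AML cells (p53 null) in RPMI 1640 with 10% FBS, 2 mM L-glutamine, penicillin/streptomycin, 37 °C, 5% CO2. Exposed 24 h to compound alone or with SAHA; vehicle DMSO < 0.1% v/v. Annexin V-FITC/PI staining and flow cytometry, reported as % Annexin V+ cells. Three independent experiments in triplicate; one representative shown. EC50 taken as concentration giving 50% Annexin V+ cells versus vehicle.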

[7] = Antiproliferative activity against human CMS cells after 72 hrs by MTT assay; format: functional, cell-based
Procedure, shortened: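 AML cell lines grown in RPMI 1640 with 10% FBS (20% for MOLM-13), 2 mM L-glutamine and penicillin/streptomycin at 37 °C, 5% CO2. Ara-C-resistant HL-60 and CMK sublines came from stepwise cytarabine selection and were kept in 600 nM or 300 nM cytarabine respectively. Cells were treated 72 h. MTT 0.05 mg/mL, 3 h at 37 °C, DMSO solubilization, absorbance at 570 nm. IC50 given ± SEM.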

[8] = test system: U-937; test: Induction of apoptosis in p53 null human U937 cells at 2 uM after 24 hrs by annexin V-FITC/PI staining based flow cytometry; format: functional; procedure, shortened: as §3
[9] = test system: U-937; test: Induction of apoptosis in p53 null human U937 cells at 2 uM preincubated with NAC for 3 hrs followed by compound addition measured after 24 hrs by annexin V-FITC/PI staining based flow cytometry; format: functional, cell-based
Procedure, shortened: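 U937 cells preincubated 3 h with 3 mM NAC or vehicle and washed with PBS to remove excess NAC. Then drug alone or with SAHA for 24 h. Apoptosis scored as % Annexin V+ by Annexin V-FITC/PI flow cytometry; vehicle DMSO < 0.1% v/v.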

[10] = Chemical stability of the compound in pH 7.4 phosphate buffer at 50 uM incubated up to 4 hrs in presence of GSH by HPLC analysis; format: physicochemical; conditions: pH 7.4, 4 h
Procedure, shortened: (§4)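 Compound at 50 μM incubated with or without 5 mM GSH in phosphate buffer pH 7.4 at 37 °C for up to 4 h. Mixtures analysed by HPLC with water/0.1% formic acid/10% methanol versus 0.1% formic acid in acetonitrile, 0.5 mL/min, 10–80% B gradient over 18 min.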

[11] = test system: U-937; test: Cytotoxicity against p53 null human U937 cells assessed as decrease in cell viability at 0.5 to 5 uM after 24 hrs by MTT assay; format: functional, cell-based; procedure, shortened: as §2
[12] = test system: U-937; test: Induction of apoptosis in p53 null human U937 cells at 0.5 uM after 24 hrs by annexin V-FITC/PI staining based flow cytometry; format: functional; procedure, shortened: as §1
[13] = Chemical stability of the compound in pH 7.4 phosphate buffer at 50 uM incubated up to 4 hrs in absence of GSH by HPLC analysis; format: physicochemical; conditions: pH 7.4, 4 h; procedure, shortened: as §4
[14] = test system: AML; test: Induction of apoptosis in patient derived AML-91 cells after 24 hrs by annexin V-FITC/PI staining based flow cytometry; format: functional, cell-based; conditions: Homo sapiens
Procedure, shortened: (§5)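 Primary AML samples purified by Ficoll-Hypaque density centrifugation and cultured in RPMI 1640 with 20% FBS, ITS and 20% 5637 bladder cancer cell supernatant as a GM-CSF source. Treated 24 h, then Annexin V-FITC/PI flow cytometry as % Annexin V+. Single experiment in triplicate.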

[15] = test system: AML; test: Induction of apoptosis in patient derived AML cells assessed as caspase 3 cleavage at 0.25 to 2 uM after 24 hrs by Western blot analysis; format: functional, cell-based; conditions: Homo sapiens
Procedure, shortened: (§6)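 Primary AML patient cells, Ficoll-Hypaque purified and grown in RPMI 1640/20% FBS with ITS and 5637 supernatant. Exposed 24 h; whole-cell lysates prepared with protease/phosphatase inhibitors, run on SDS-PAGE, blotted to PVDF and probed for PARP and cleaved caspase-3.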

[16] = test system: AML; test: Induction of apoptosis in patient derived AML-92 cells after 24 hrs by annexin V-FITC/PI staining based flow cytometry; format: functional, cell-based; conditions: Homo sapiens; procedure, shortened: as §5
[17] = test system: U-937; test: Induction of apoptosis in p53 null human U937 cells assessed as caspase 3 cleavage at 0.25 to 0.5 uM after 24 hrs by Western blot analysis; format: functional, cell-based
Procedure, shortened: (§7)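 U937 cells exposed for 24 h. Lysates with protease/phosphatase inhibitors were separated by SDS-PAGE, transferred to PVDF and probed for PARP and cleaved caspase-3, with β-actin as loading control.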

[18] = test system: U-937; test: Induction of apoptosis in p53 null human U937 cells at 0.25 uM after 24 hrs by annexin V-FITC/PI staining based flow cytometry; format: functional; procedure, shortened: as §1
[19] = test system: U-937; test: Induction of apoptosis in p53 null human U937 cells assessed as PARP-1 cleavage at 0.25 to 0.5 uM after 24 hrs by Western blot analysis; format: functional, cell-based; procedure, shortened: as §7
[20] = test system: U-937; test: Induction of apoptosis in p53 null human U937 cells at 0.25 to 0.5 uM preincubated with NAC for 3 hrs followed by compound addition measured after 24 hrs by annexin V-FITC/PI staining based flow cytometry; format: functional, cell-based
Procedure, shortened: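 U937 cells preincubated 3 h with 3 mM NAC or vehicle, washed with PBS, then drug-treated 24 h. Annexin V-FITC/PI staining by flow cytometry, reported as % Annexin V+.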

[21] = test system: AML; test: Induction of apoptosis in patient derived AML cells assessed as PARP-1 cleavage at 0.25 to 2 uM after 24 hrs by Western blot analysis; format: functional, cell-based; conditions: Homo sapiens; procedure, shortened: as §6

Row | SMILES | Activity [1] | inhibition [2] | Activity [5] | Activity [8] [%] | Activity [11] | other results
1 | COc1cc(/C=C/C(=O)N2CCC(C)=CC2=O)cc(OC)c1OCCCCCCC(=O)NO | inactive | Active |  |  |  | 
2 | COC(=O)CCCCCCOc1c(OC)cc(/C=C/C(=O)N2CCC=C(Cl)C2=O)cc1OC |  | inactive |  |  |  | Activity [3]: 29.7%
3 | COC(=O)CCCCCCOc1c(OC)cc(/C=C/C(=O)N2CCC=CC2=O)cc1OC | inactive | inactive |  |  |  | 
4 | O=C(CCCCCCC(=O)Nc1ccccc1)NO [VORINOSTAT] |  |  | Non-Toxic | 25 |  | Activity [4]: inactive; Activity [6]: Active; IC50 [7]: 1020 nM; Activity [9]: inactive
5 | COc1cc(C(=O)N2CCC=C(Cl)C2=O)cc(OC)c1OCCCCCCC(=O)NO |  | Active | Non-Toxic | 40 | Active | Stability [10]: Unstable
6 | COc1cc(C(=O)N2CCC=CC2=O)cc(OC)c1OCCCCCCC(=O)NO |  | Active | Non-Toxic | 40 | Active | 
7 | COc1cc(/C=C/C(=O)N2CCC=C(Cl)C2=O)cc(OC)c1OCCCCCCC(=O)NO |  | Active | Toxic | 100 | Active | Activity [12]: 49.2%; Activity [3]: 88%; Stability [10]: Unstable; Stability [13]: Stable; Activity [14]: Dose-dependent effect; Activity [15]: Active; Activity [16]: Dose-dependent effect; Activity [17]: Active; Activity [18]: 29.9%; Activity [19]: Active; Activity [20]: inactive; Activity [21]: Active
8 | COc1cc(/C=C/C(=O)N2CCCCC2=O)cc(OC)c1OCCCCCCC(=O)NO | inactive | Active |  |  |  | 
